The record followed here is ChEMBL document CHEMBL1158936, “New avarone and avarol derivatives from the marine sponge Dysidea cinerea” (J Nat Prod, 1991).

≈ marks a conversion by molar mass, not a printed value. Calls of active or inactive are those of the source.

The target of test [1] is Human immunodeficiency virus type 1 reverse transcriptase (Human immunodeficiency virus 1) (UniProt Q72547). Briefly: Inhibition of HIV1 reverse transcriptase.
For the next test, the system named is Candida albicans. The experiment in a line: Antimicrobial activity against Candida albicans. It counts as functional.
The test system of another test is P388. The experiment in a line: Cytotoxicity against mouse P388 cells. The format is functional, cell-based. The gist of the method:
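P388 mouse leukemia cells; cytotoxicity reported as IC50 in μg/ml.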

On to `CC1=CCC[C@H]2[C@](C)(CC3=CC(=O)C=C(O)C3=O)[C@@H](C)CC[C@]12C`, for which, in test [1], the outcome was Active. This compound also gave an MIC against Candida albicans of 12.5 µg/mL (≈ 38.1 µM). Besides, in the test on P388, the 50% inhibitory concentration (IC50) amounted to 0.6 µg/mL (≈ 1.83 µM).
Take `CC1=CCC[C@H]2[C@](C)(Cc3c(O)ccc(O)c3O)[C@@H](C)CC[C@]12C`: the outcome in test [1] was inactive.
`CC(=O)OC1=C(C[C@]2(C)[C@@H](C)CC[C@]3(C)C(C)=CCC[C@@H]23)C(=O)C=CC1=O`: the result in test [1] was inactive. Besides, in the test on P388, inhibition was half-maximal at 10 µg/mL (≈ 27 µM) (IC50).
For `COC1=CC(=O)C(C[C@]2(C)[C@@H](C)CC[C@]3(C)C(C)=CCC[C@@H]23)=C(O)C1=O` the same measures were “Active” and > 20 µg/mL.
In the case of `CC(=O)Oc1c(O)ccc(O)c1C[C@]1(C)[C@@H](C)CC[C@]2(C)C(C)=CCC[C@@H]12`, the result in test [1] was inactive. The same compound displayed a minimum inhibitory concentration (MIC) against Candida albicans of 12.5 µg/mL (≈ 33.6 µM). Besides, the IC50 in the test with P388 is < 0.6 µg/mL.
In the case of `CC1=CCC[C@H]2[C@](C)(CC3=C(O)C(=O)C=C(O)C3=O)[C@@H](C)CC[C@]12C`, in test [1], the outcome was Active. Further, the MIC in the test with Candida albicans was found to be 50 µg/mL (≈ 145 µM). The compound further came in with an IC50 with P388 of 1.2 µg/mL (≈ 3.48 µM).

Broadly, the MIC is the smallest concentration in the dilution series that meets the test's criterion for growth inhibition. Read a low MIC as greater potency. In general, IC50 refers to the concentration that inhibits the measured activity by half. Low readings indicate higher potency, high ones lower potency.
